Reference: ChEMBL document CHEMBL3860029, “Maximiscin Induces DNA Damage, Activates DNA Damage Response Pathways, and Has Selective Cytotoxic Activity against a Subtype of Triple-Negative Breast Cancer” (J Nat Prod, 2016)
Active and inactive are the calls of the source. The rule behind the calls is not given here.

Assays:
[1] = Cytotoxicity against human MDA-MB-468 cells after 48 hrs by SRB assay; assay type: functional; conditions: MDA-MB-468, 48 h, read-out: LC50 (the source's name)
Method in brief: (§1)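 Cells grown in RPMI-1640 with 50 µg/mL gentamicin and 10% FBS at 37°C, 5% CO2, and passaged under 3 months after revival. Sulforhodamine B assay after 48 h of compound exposure, with cell density measured at time of treatment (T0). LC50 (50% cell death vs T0) interpolated by nonlinear regression. At least 3 independent experiments, each concentration in triplicate.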

[2] = Cytotoxicity against human MDA-MB-231 cells after 48 hrs by SRB assay; assay type: functional; conditions: MDA-MB-231, 48 h, read-out: LC50 (the source's name)
Method in brief: as §1, with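 “in IMEM” for “in RPMI-1640”, “with 25” for “with 50”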

[3] = Cytotoxicity against human MDA-MB-453 cells after 48 hrs by SRB assay; assay type: functional; conditions: MDA-MB-453, 48 h, read-out: LC50 (the source's name)
Method in brief: as §1, with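 “in IMEM” for “in RPMI-1640”, “with 25” for “with 50”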

[4] = Cytotoxicity against human BT549 cells after 48 hrs by SRB assay; assay type: functional; conditions: BT-549, 48 h, read-out: LC50 (the source's name); method in brief: as §1
[5] = Cytotoxicity against human HCC70 cells after 48 hrs by SRB assay; assay type: functional; conditions: HCC70, 48 h, read-out: LC50 (the source's name); method in brief: as §1
[6] = target: Cellular tumor antigen p53 (Homo sapiens) (UniProt P04637); assay: Induction of p53 phosphorylation at serine15 in whole cell human MDA-MB-468 cell lysates at 1 uM by antibody microarray assay; assay type: cell-based; conditions: TDE = time-dependent effect
Sequence of Cellular tumor antigen p53 (Homo sapiens) (P04637 whole entry, looked up): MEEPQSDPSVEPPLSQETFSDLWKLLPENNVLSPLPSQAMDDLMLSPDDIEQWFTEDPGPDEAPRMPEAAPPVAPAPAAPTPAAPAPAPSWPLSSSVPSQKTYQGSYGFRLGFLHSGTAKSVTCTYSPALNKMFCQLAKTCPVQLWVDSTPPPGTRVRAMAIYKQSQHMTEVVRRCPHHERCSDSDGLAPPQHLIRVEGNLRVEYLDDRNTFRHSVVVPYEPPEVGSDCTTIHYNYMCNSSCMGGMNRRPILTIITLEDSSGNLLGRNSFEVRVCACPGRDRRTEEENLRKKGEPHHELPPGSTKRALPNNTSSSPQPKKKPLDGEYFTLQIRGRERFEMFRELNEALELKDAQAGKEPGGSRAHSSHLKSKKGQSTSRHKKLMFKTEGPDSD
Method in brief: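 MDA-MB-468 whole-cell lysates, prepared as for immunoblotting after early post-treatment time points, applied to a PathScan intracellular signaling antibody array with fluorescent readout. Near-infrared signals imaged and quantified.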

[7] = Selectivity ratio of LC50 for human MDA-MB-231 cells to LC50 for human MDA-MB-468 cells; assay type: functional
Method in brief: (§2)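 Both LC50s come from 48 h sulforhodamine B assays, with T0 density measured at treatment. LC50 is 50% cell death vs T0, interpolated by nonlinear regression. At least 3 independent experiments, concentrations in triplicate. MDA-MB-468, HCC70 and BT-549 were grown in RPMI-1640. MDA-MB-231 and MDA-MB-453 were grown in IMEM.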

BT-549 = assay: Selectivity ratio of LC50 for human BT549 cells to LC50 for human MDA-MB-468 cells; assay type: functional; method in brief: as §2
[8] = target: Serine/threonine-protein kinase Chk2 (Homo sapiens) (UniProt O96017); assay: Induction of CHK2 phosphorylation at T68-residue in human MDA-MB-468 cells at 1 uM after 2 hrs by immunoblot analysis; assay type: cell-based
Sequence of Serine/threonine-protein kinase Chk2 (Homo sapiens) (O96017 whole entry): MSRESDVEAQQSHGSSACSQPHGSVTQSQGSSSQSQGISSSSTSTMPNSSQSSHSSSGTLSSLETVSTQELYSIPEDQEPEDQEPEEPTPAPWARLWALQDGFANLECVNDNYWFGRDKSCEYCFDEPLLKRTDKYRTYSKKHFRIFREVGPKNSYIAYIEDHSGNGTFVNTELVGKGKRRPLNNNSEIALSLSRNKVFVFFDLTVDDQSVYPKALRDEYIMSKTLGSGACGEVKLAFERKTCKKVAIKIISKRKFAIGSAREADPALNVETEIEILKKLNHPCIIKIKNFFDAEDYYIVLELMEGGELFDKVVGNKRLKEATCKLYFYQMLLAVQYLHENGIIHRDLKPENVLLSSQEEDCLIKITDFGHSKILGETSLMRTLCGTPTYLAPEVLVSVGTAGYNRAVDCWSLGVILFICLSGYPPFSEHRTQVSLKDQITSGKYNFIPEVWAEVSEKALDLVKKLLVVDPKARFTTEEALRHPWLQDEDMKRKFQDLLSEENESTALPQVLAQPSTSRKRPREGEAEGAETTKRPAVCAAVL
Method in brief: (§3)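 Whole-cell lysates of MDA-MB-468 cells taken after vehicle or compound treatment for the stated times. Lysis buffer held protease inhibitors, PMSF and Na3VO4. Equal protein run on SDS-PAGE, blotted to PVDF and probed for phospho-S345-Chk1, phospho-T68-Chk2 and phospho-S15-p53 alongside total proteins and β-actin. Read by near-infrared fluorescent secondaries.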

Mus musculus = assay: Toxicity in athymic nude mouse xenografted with human MDA-MB-468 cells assessed as weight loss at 5 mg/kg, ip administered daily for 21 days […] relative to control; assay type: organism-based; conditions: in vivo, 504 h
Method in brief: (§4)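 Female athymic nude mice implanted s.c. bilaterally in each flank with 2 × 10^6 MDA-MB-468 cells in DPBS plus Matrigel. Dosing began at tumor volume of at least 150 mm3, with 7 or 8 tumors/group. Dose was 5 mg/kg i.p. daily for 21 days in 2.5% DMSO/2.5% Kolliphor EL in DPBS; controls untreated. Mice weighed and examined daily; calipers twice weekly; volume = length × width × height.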

[9] = target: T1, Serine/threonine-protein kinase Chk1 (Homo sapiens) (UniProt O14757); assay: Induction of CHK1 phosphorylation at S345-residue in human MDA-MB-468 cells at 1 uM after 4 hrs by immunoblot analysis; assay type: cell-based; method in brief: as §3
T1 sequence (whole entry): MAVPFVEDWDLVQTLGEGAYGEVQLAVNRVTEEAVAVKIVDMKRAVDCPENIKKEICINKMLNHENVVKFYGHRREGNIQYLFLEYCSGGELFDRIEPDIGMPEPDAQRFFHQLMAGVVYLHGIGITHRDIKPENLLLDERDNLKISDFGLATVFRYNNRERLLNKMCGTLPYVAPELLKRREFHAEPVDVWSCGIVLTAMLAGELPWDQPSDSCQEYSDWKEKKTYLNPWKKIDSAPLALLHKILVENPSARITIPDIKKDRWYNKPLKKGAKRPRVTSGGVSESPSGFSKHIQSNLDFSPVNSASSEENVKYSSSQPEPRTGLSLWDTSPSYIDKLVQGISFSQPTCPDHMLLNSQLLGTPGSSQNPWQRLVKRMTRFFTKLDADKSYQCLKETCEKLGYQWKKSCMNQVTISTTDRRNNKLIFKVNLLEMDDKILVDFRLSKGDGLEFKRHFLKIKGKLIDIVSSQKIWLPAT

[10] = target: Cellular tumor antigen p53 (Homo sapiens) (UniProt P04637); assay: Induction of p53 phosphorylation at serine15 in human MDA-MB-468 cells after 2 hrs at 1 uM by immunoblot analysis; assay type: cell-based; method in brief: as §3
HCC70 = assay: Selectivity ratio of LC50 for human HCC70 cells to LC50 for human MDA-MB-468 cells; assay type: functional; method in brief: as §2
MDA-MB-468 [11] = assay: Induction of DNA double stranded break in human MDA-MB-468 cells assessed as increase in gamma-H2A.X foci at 1 to 10 uM after 18 hrs by nucblue staining based immunofluorescent microscopic analysis; assay type: functional, cell-based
Method in brief: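 MDA-MB-468 cells on glass coverslips, adhered overnight, then exposed 18 h. Paraformaldehyde fixation, blocking in 10% bovine calf serum/DPBS 20 min at room temperature, then anti-γ-H2A.X in 1% BSA/0.3% Triton X-100. Detection with Alexa Fluor 594 secondary and NucBlue nuclear counterstain at 60× objective. Two independent experiments, each concentration in duplicate.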

[12] = Cell cycle arrest in human MDA-MB-468 cells assessed as accumulation at G0/G1 phase at 1 to 10 uM after 18 hrs by propidium iodide staining based FACS analysis; assay type: functional
Method in brief: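 MDA-MB-468 cells (RPMI-1640, 10% FBS, gentamicin) exposed to vehicle (DMSO) or compound for 18 h. Cells harvested and stained with Krishan's reagent (PI). DNA content read on a Muse Cell Analyzer to give phase distribution. n = 3; two-way ANOVA with Dunnett's post-hoc test.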

MDA-MB-468 [13] = assay: Antitumor activity against human MDA-MB-468 cells xenografted in athymic nude mouse assessed as tumor growth inhibition at 5 mg/kg, ip administered daily for 21 days measured on day 21 post dose relative to control; assay type: functional, organism-based; method in brief: as §4
[14] = Selectivity ratio of LC50 for human MDA-MB-453 cells to LC50 for human MDA-MB-468 cells; assay type: functional; method in brief: as §2

Row | SMILES | CC50 [1] | CC50 [2] | CC50 [3] | CC50 [4] | CC50 [5] | Activity [6] | RatioLC50 [7] | RatioLC50 (BT-549) | Activity [8] | Activity (Mus musculus) | Activity [9] | Activity [10] | RatioLC50 (HCC70) | Activity (MDA-MB-468 [11]) | Activity [12] | TGI (MDA-MB-468 [13]) | RatioLC50 [14]
1 | CC(=O)O[C@H]1C(=O)[C@@]2(C)[C@H]([C@H](OC(=O)c3ccccc3)[C@]3(O)C[C@H](OC(=O)[C@H](O)[C@@H](NC(=O)c4ccccc4)c4ccccc4)C(C)=C1C3(C)C)[C@]1(OC(C)=O)CO[C@@H]1C[C@@H]2O [PACLITAXEL] | 9.8 nM | > 62.5 nM | 8.2 nM | 18 nM | > 31.2 nM |  |  |  |  |  |  |  |  |  |  |  | 
2 | C=C[C@@H]1C[C@H](C)C[C@H](C)[C@H]1c1c(O)ccn(O[C@@H]2C(C(=O)OC)=C[C@@H](O)[C@@H](O)[C@H]2O)c1=O | 600 nM | 60000 nM | 15000 nM | 15000 nM | 39000 nM | Tde | 25 - 100 | 25 - 100 | Active | 12% | Active | Active | 25 - 100 | Dose-dependent effect | Active | Active | 25 - 100
